Measured values of several laboratories.
Each line is one published result; the experiments were not run side by side.

| SMILES | cell line | test | conditions | IC50 |
| --- | --- | --- | --- | --- |
| Cc1ccc2nc(-c3cccc(O)c3)[nH]c2c1 | human Rhabdomyosarcoma cell | cell growth or viability, MTT | 48 h | 19.3 µM |
| O=C(O)Cc1ccccc1Nc1c(Cl)cccc1Cl | RAW264.7 | IL-6 release, inhibitor | LPS-stimulated | 10.2 µM |
| O=C(/C=C(O)/C=C/c1ccccn1)/C=C/c1c[nH]c2ccccc12 | CHO-K1 | cell growth or viability, SRB | 72 h | 34.7 µM |
| Fc1ccc(-c2nc3ccccc3n2Cc2ccccc2)cc1 | human Rhabdomyosarcoma cell | cell growth or viability, MTT | – | 28 µM |
| CC(C)C[C@H](NC(=O)[C@H](Cc1ccccc1)NC(=O)c1cnccn1)B(O)O | OV56 | cell growth or viability, ATP luminescence | – | 0.011 µM |
| CSc1ccc(-c2nc3ccc(C)cc3[nH]2)cc1 | human Rhabdomyosarcoma cell | cell growth or viability, MTT | 48 h | 39 µM |
| C(=C\c1c[nH]c2ccccc12)/c1cc(/C=C/c2cccs2)[nH]n1 | CHO-K1 | cell growth or viability, SRB | 72 h | 16.2 µM |
| COc1cc(/C=C/C(=O)CC(=O)/C=C/c2ccc(O)c(OC)c2)ccc1O | CHO-K1 | cell growth or viability, SRB | 72 h | 33.5 µM |
| COc1cc(/C=C/c2cc(/C=C/c3cccc4cnccc34)[nH]n2)ccc1O | CHO-K1 | cell growth or viability, MTT | 72 h | 8.4 µM |
| COc1cccc2c1C(=O)c1c(O)c3c(c(O)c1C2=O)C[C@@](O)(C(=O)CO)C[C@@H]3O[C@H]1C[C@H](N)[C@H](O)[C@H](C)O1 | CHO-K1 | cell growth or viability, SRB | 72 h | 6.2 µM |
